Laboratory results from ChEMBL document CHEMBL4038303, “Simultaneous Drug Targeting of the Promoter MYC G-Quadruplex and BCL2 i-Motif in Diffuse Large B-Cell Lymphoma Delays Tumor Growth” (J Med Chem, 2017).
Activity calls are given as the source filed them.

What was measured:
U2932 [1] = experiment: Potentiation of CPA-induced antitumor activity against human U2932 cells xenografted in SCID mouse assessed as tumor growth inhibition at 7.5 mg/kg, ip for 5 days cotreated with 10 mg/kg NSC-59276 measured on day 9 post first treatment (reference value: 50%); format: functional
Method in brief: (§1)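 U2932 DLBCL cells (10 × 10^6 in 100 μL sterile saline, viability >91%) injected subcutaneously into left flank of SCID mice (6−8 weeks, immunoglobulin ≤20 μg/mL). Mice pair-matched by tumor volume. Drugs given ip daily for 5 days, CPA 30 mg/kg; controls received all diluents. Tumor volume = a2 × b/2 (a smallest, b largest diameter); n = 5−8; Grubbs' test for outliers.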

Homo sapiens [2] = species on record: Homo sapiens; experiment: Binding affinity to BLC2 i-motif promoter DNA in MYC translocation-positive and BCL2 amplification-positive human U2932 cells assessed as downregulation of BLC2 mRNA levels up to 3 uM after 24 hrs by qPCR method
Method in brief: (§2)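 DLBCL lines grown in RPMI with 10% FBS (SUDHL4 15% FBS) and penicillin/streptomycin. Cells exposed for 24 h to rising concentrations up to 3 μM; DMSO as vehicle control. Total RNA isolated, target mRNA measured by TaqMan real-time qPCR, normalized to TBP and expressed relative to untreated cells; triplicate experiments, two-tailed t test.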

Mus musculus [3] = experiment: Toxicity in scid mouse xenografted with human U2932 cells assessed as change in body weight at 10 mg/kg, ip administered for 5 consecutive days cotreated with NSC-59276 and CPA; format: organism-based; settings: in vivo
Method in brief: (§3)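 SCID mice (6−8 weeks, female or male, serum immunoglobulin ≤20 μg/mL by ELISA) implanted subcutaneously in left flank with 10 × 10^6 U2932 cells in 100 μL saline; pair-matched by tumor volume; dosed ip daily for 5 days; controls received all compound diluents; tumor volume a2 × b/2; outliers by Grubbs' test; two-tailed t test with Šidák–Bonferroni correction.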

Homo sapiens [4] = species on record: Homo sapiens; experiment: Binding affinity to BLC2 i-motif promoter DNA in BCL2 and MYC translocation-positive human VAL cells assessed as downregulation of BLC2 mRNA levels up to 3 uM after 24 hrs by qPCR method; method in brief: as §2
Mus musculus [5] = experiment: Reduction in Myc mRNA level in SCID mouse xenografted with human U2932 cells at 10 mg/kg, ip administered for 5 consecutive days cotreated with CPA and NSC-59276 by qPCR method; format: functional, organism-based
Method in brief: (§4)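 Tumors from U2932 xenograft SCID mice given ip treatment daily for 5 days were harvested. Total RNA was taken from the same tumor preparations used for protein lysates, and MYC or BCL2 mRNA was quantified by TaqMan qPCR normalized to TBP. Comparisons were made with diluent-treated mice or CPA-only mice.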

HT = experiment: Down regulation of BLC2 mRNA level in human HT cells up to 3 uM after 24 hrs by qPCR method; format: functional, cell-based; method in brief: as §2
U2932 [6] = experiment: Potentiation of CPA-induced antitumor activity against human U2932 cells xenografted in SCID mouse assessed as reduction in tumor burden AUC at 5 to 7.5 mg/kg, ip for 5 days cotreated with 10 mg/kg NSC-59276 measured on day 9 to 15 post first treatment; format: functional, organism-based; method in brief: as §1
Mus musculus [7] = experiment: Toxicity in scid mouse xenografted with human U2932 cells assessed as change in body weight at 5 mg/kg, ip administered for 5 consecutive days cotreated with NSC-59276 and CPA; format: organism-based; settings: in vivo; method in brief: as §3
Mus musculus [8] = experiment: Reduction in Myc mRNA level in SCID mouse xenografted with human U2932 cells at 2.5 to 5 mg/kg, ip administered for 5 consecutive days cotreated with CPA by qPCR method; format: functional, organism-based; method in brief: as §4
Homo sapiens [9] = species on record: Homo sapiens; experiment: Binding affinity to BLC2 G-quadruplex DNA in BCL2 translocation-positive human SUDHL4 cells assessed as downregulation of BLC2 mRNA levels at 3 uM after 24 hrs by qPCR method; method in brief: as §2
Homo sapiens [10] = species on record: Homo sapiens; experiment: Binding affinity to c-myc G-quadruplex DNA in MYC translocation-positive and BCL2 amplification-positive human U2932 cells assessed as downregulation of MYC mRNA levels after 24 hrs by qPCR method; method in brief: as §2
Homo sapiens [11] = species on record: Homo sapiens; experiment: Stabilization of c-myc G-quadruplex DNA in BCL2 translocation-positive human SUDHL4 cells assessed as potentiation of CPA-induced apoptosis by measuring increase in caspase-3 activity at 3 uM after 24 hrs in presence of NSC-59276 by AFC based fluorescence assay (reference value: 30%)
Homo sapiens [12] = species on record: Homo sapiens; experiment: Binding affinity to c-myc G-quadruplex DNA in human HT cells assessed as downregulation of MYC protein levels up to 3 uM after 24 hrs by Western blot analysis; format: cell-based
Method in brief: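 Cell lines treated 24 h with compound up to 3 μM, with untreated and DMSO-treated controls. Lysates (20 μg total protein) probed by Western blot for BCL2 or MYC with antibodies at 1:1000; actin as loading control. Blots representative of triplicate experiments.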

U2932 [13] = experiment: Potentiation of CPA-induced antitumor activity against human U2932 cells xenografted in SCID mouse assessed as tumor growth inhibition at 7.5 mg/kg, ip for 5 days cotreated with 10 mg/kg NSC-59276 measured on day 15 post first treatment (reference value: 44%); format: functional; method in brief: as §1
Homo sapiens [14] = species on record: Homo sapiens; experiment: Stabilization of c-myc G-quadruplex DNA in MYC translocation-positive and BCL2 amplification-positive human U2932 cells assessed as potentiation of CPA-induced apoptosis by measuring increase in caspase-3 activity at 3 uM after 24 hrs in presence of NSC-59276 by AFC based fluorescence assay (reference value: 30%)
Homo sapiens [15] = species on record: Homo sapiens; experiment: Binding affinity to c-myc G-quadruplex DNA in human VAL cells assessed as downregulation of MYC mRNA levels at 0.25 to 3 uM after 6 hrs by qPCR method; format: cell-based
Mus musculus [16] = experiment: Effect on BCL2 mRNA level in SCID mouse xenografted with human U2932 cells at 2.5 to 5 mg/kg, ip administered for 5 consecutive days cotreated with CPA by qPCR method; format: functional, organism-based; method in brief: as §4
U2932 [17] = experiment: Potentiation of CPA-induced antitumor activity against human U2932 cells xenografted in SCID mouse assessed as reduction in tumor burden at 2.5 mg/kg, ip administered for 5 consecutive days measured up to 10 days post first treatement; format: functional, organism-based
Method in brief: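 SCID mice bearing subcutaneous left-flank U2932 xenografts (10 × 10^6 cells in saline), pair-matched by tumor volume. Test agent given ip daily for 5 days with 50 mg/kg CPA; diluent-treated and CPA-alone controls. Tumor volume estimated as a2 × b/2 from smallest and largest diameters. Grubbs' test for outliers; two-tailed Student's t test.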

Mus musculus [18] = experiment: Reduction in Myc mRNA level in tumor of SCID mouse xenografted with human U2932 cells at 5 to 7.5 mg/kg, ip administered for 5 consecutive days cotreated with CPA and NSC-59276 by qPCR method; format: functional, organism-based; method in brief: as §4
Mus musculus [19] = experiment: Toxicity in scid mouse xenografted with human U2932 cells assessed as survival at 10 mg/kg, ip administered for 5 consecutive days cotreated with NSC-59276 and CPA; format: organism-based; settings: in vivo; method in brief: as §3
Mus musculus [20] = experiment: Toxicity in SCID mouse xenografted with human U2932 cells assessed as survival at 7.5 mg/kg, ip administered for 5 consecutive days in presence of CPA; format: organism-based; settings: in vivo; method in brief: as §3
Mus musculus [21] = experiment: Reduction in Bcl2 mRNA level in SCID mouse xenografted with human U2932 cells at 10 mg/kg, ip administered for 5 consecutive days cotreated with CPA and NSC-59276 by qPCR method; format: functional, organism-based; method in brief: as §4

Cc1c2ccncc2c(C)c2c1[nH]c1ccc(OCCN(C)C)cc12.Cl.Cl
inactive: Activity (Homo sapiens [2]) | Activity (Homo sapiens [4]) | Activity (HT) | Activity (Mus musculus [16])
50%: TGI (U2932 [1])
active: Activity (Mus musculus [5]) | Activity (U2932 [6]) | Activity (Mus musculus [8]) | Activity (Homo sapiens [9]) | Activity (Homo sapiens [10]) Dose-dependent effect | Activity (Homo sapiens [12]) | Activity (Homo sapiens [15]) | Activity (U2932 [17]) | Activity (Mus musculus [18]) | Activity (Mus musculus [21])
Toxic: Activity (Mus musculus [3]) | Activity (Mus musculus [19])
100%: Activity (Homo sapiens [11]) | Activity (Homo sapiens [14])
Non-Toxic: Activity (Mus musculus [7]) | Activity (Mus musculus [20])
37%: TGI (U2932 [13])
